Measured values gathered from unrelated publications.
Lines come from different studies, so protocols differ.
DRD3: D(3) dopamine receptor (DRD3, Homo sapiens, UniProt P35462)
SLC6A3: Sodium-dependent dopamine transporter (SLC6A3, Homo sapiens, UniProt Q01959)
CA12: Carbonic anhydrase 12 (CA12, Homo sapiens, UniProt O43570)

SMILES	target	observed	mode	method	measurement	result
Cc1[nH]c(C)c(S(=O)(=O)Nc2ccc(C(F)(F)F)c(Cl)c2)c1C(=O)N1CC[C@@H](F)C1	DRD3	β-arrestin recruitment	antagonist		IC50	5.1 µM
CCOC(=O)[C@@]12C[C@@H]1[C@@H](n1ccc3c(NCCCCc4ccccc4)nc(C#Cc4ccccc4)nc31)[C@H](O)[C@@H]2O	SLC6A3	ligand displacement		radioligand	Ki	8 µM
COc1cc(C(F)(F)F)c(Cl)cc1NS(=O)(=O)c1c(C)[nH]c(C)c1C(=O)N1CCC(F)(F)C1	DRD3	β-arrestin recruitment	antagonist		IC50	7.2 µM
OC[C@@]12C[C@@H]1[C@@H](n1cnc3c(N[C@@H](C4CCC4)C4CC4)nc(C#Cc4ccc(Cl)s4)nc31)[C@H](O)[C@@H]2O	SLC6A3	ligand displacement		radioligand	Ki	0.89 µM
O=C(OC1CCCCC1)c1ccc(=O)oc1	CA12	enzyme activity	inhibitor	stopped-flow	Ki	3.12 µM
CCOC(=O)[C@@]12C[C@@H]1[C@@H](n1cnc3c(NCCCCCc4ccccc4)nc(C#Cc4ccc(Cl)s4)nc31)[C@H](O)[C@@H]2O	SLC6A3	ligand displacement		radioligand	Ki	3.1 µM
Cc1[nH]c(C)c(S(=O)(=O)Nc2ccc([N+](=O)[O-])c(Cl)c2)c1C(=O)N1CCC(F)(F)C1	DRD3	β-arrestin recruitment	antagonist		IC50	40 µM
N#CSCc1cc(=O)oc2cc(O)ccc12	CA12	enzyme activity	inhibitor	stopped-flow	Ki	0.0236 µM
O=C(Oc1ccccc1)c1ccc(=O)oc1	CA12	enzyme activity	inhibitor	stopped-flow	Ki	65.7 µM
N#C[C@@]12C[C@@H]1[C@@H](n1cnc3c(Nc4ccccc4)nc(C#Cc4ccc(Cl)s4)nc31)[C@H](O)[C@@H]2O	SLC6A3	ligand displacement		radioligand	Ki	1.5 µM
O=C(NCc1cn(-c2ccccc2)nn1)c1ccc(=O)oc1	CA12	enzyme activity	inhibitor	stopped-flow	Ki	62 µM
Cc1ccc(NS(=O)(=O)c2c(C)[nH]c(C)c2C(=O)N2CCC2)cc1Cl	DRD3	β-arrestin recruitment	antagonist		IC50	35 µM
O=C(OCc1cn(-c2ccc([N+](=O)[O-])cc2)nn1)c1ccc(=O)oc1	CA12	enzyme activity	inhibitor	stopped-flow	Ki	62.8 µM
CNC(=O)[C@@]12C[C@@H]1[C@@H](n1cnc3c(NCc4cccc(Cl)c4)nc(C#Cc4ccc(Cl)s4)nc31)[C@H](O)[C@@H]2O	SLC6A3	ligand displacement		radioligand	Ki	1.6 µM
Cc1ccc(-n2cc(CNC(=O)c3ccc(=O)oc3)nn2)cc1	CA12	enzyme activity	inhibitor	stopped-flow	Ki	57.8 µM
Cc1[nH]c(C)c(S(=O)(=O)Nc2ccc(C(F)(F)F)c(Cl)c2)c1C(=O)N1C[C@@H](F)[C@H](F)C1 (relative stereo)	DRD3	G protein activation	antagonist	BRET	IC50	0.58 µM
N#CC[C@@]12C[C@@H]1[C@@H](n1cnc3c(NC4CC4)nc(C#Cc4ccc(Cl)s4)nc31)[C@H](O)[C@@H]2O	SLC6A3	ligand displacement		radioligand	EC50	0.2 µM
C#CCNC(=O)c1ccc(=O)oc1	CA12	enzyme activity	inhibitor	stopped-flow	Ki	68.1 µM
Cc1[nH]c(C)c(S(=O)(=O)Nc2ccc(C(F)(F)F)c(Cl)c2)c1C(=O)N1CCN(C(=O)OC(C)(C)C)CC1	DRD3	G protein activation	antagonist	BRET	IC50	29 µM
CCOC(=O)[C@@]12C[C@@H]1[C@@H](n1cnc3c(NCCO)nc(C#Cc4ccc(Cl)s4)nc31)[C@H](O)[C@@H]2O	SLC6A3	ligand displacement		radioligand	EC50	0.97 µM
COc1ccc(OC(=O)c2ccc(=O)oc2)cc1	CA12	enzyme activity	inhibitor	stopped-flow	Ki	1.65 µM
OC[C@@]12C[C@@H]1[C@@H](n1cnc3c(NCCCCCCc4ccccc4)nc(I)nc31)[C@H](O)[C@@H]2O	SLC6A3	ligand displacement		radioligand	Ki	0.89 µM
OCc1ccccc1O[C@@H]1O[C@H](CO)[C@@H](O)[C@H](O)[C@H]1O	Taste receptor type 2 member 16 (TAS2R16, Homo sapiens, UniProt Q9NYV7)	inositol phosphate	agonist	TR-FRET	EC50	13000 µM
Cc1[nH]c(C)c(S(=O)(=O)Nc2ccc(C3CC3)c(Cl)c2)c1C(=O)N1CCC(F)(F)C1	DRD3	β-arrestin recruitment	antagonist		IC50	13 µM
CC(C)(Sc1ccc(CCN(CCCCC2CCCCC2)C(=O)NC2CCCCC2)cc1)C(=O)O	Triggering receptor expressed on myeloid cells 2 (Homo sapiens, UniProt Q9NZC2)	binding		SPR	Kd	86.2 µM
COc1ccc(-n2cc(CNC(=O)c3ccc(=O)oc3)nn2)cc1	CA12	enzyme activity	inhibitor	stopped-flow	Ki	58.7 µM
Cc1[nH]c(C)c(S(=O)(=O)Nc2ccc(C(F)(F)F)c(Cl)c2)c1C(=O)O	DRD3	G protein activation	antagonist	BRET	IC50	19 µM
